In general, inhibition in vivo refers to the relative decrease from the control value, in per cent.

Inhibition in vivo and Swelling data for two compounds are collected here from ChEMBL document CHEMBL1126267, “A novel synthesis and potent antiinflammatory activity of 4-hydroxy-2(1H)-oxo-1-phenyl-1,8-naphthyridine-3-carboxamides” (1992).

Holding throughout (assay type): functional
What all share (settings): route oral

For test [1], the system named is Rattus norvegicus. Briefly: Compound was tested for the inhibition of rat reversed passive Arthus pleurisy after peroral administration of 100 mg/kg dose at 3.22*10e6 no of cells with 3.86*10e6 cells of control. The procedure, abridged:
(§1)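 Male Wistar rats (about 250 g) were given compound orally before the antiserum. Under ether anesthesia, 0.2 mL rabbit anti-egg albumin antiserum was injected intrapleurally. After 30 min, egg albumin (15 mg/100 g body weight in 0.1 mL saline) was given iv. Rats were killed 4.5 h later and the thoracic cavity was rinsed with 5 mL saline. Exudate volume and infiltrated cell number were measured, with inhibition % versus controls as mean ± SEM.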

Test [2] deals with Rattus norvegicus. Kind of test: Compound was tested for the inhibition of rat reversed passive Arthus pleurisy after peroral administration of 100 mg/kg dose at 0.82 mL of exudate volume with 0.86 mL of control (injected intrapleurally). Put shortly: as §1
Test [3] has as its system Rattus norvegicus. Kind of test: Inhibition of Zymosan-induced rat's paw edema(ZPE) after peroral administration of 100 mg/kg dose. Put shortly:
(§2)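 Male Wistar rats (about 150 g) were dosed orally with compound suspended in 5% arabic gum, 1 h before a subplantar hind-paw injection of 0.1 mL saline. The irritant was 1% zymosan for 33 or 1% λ-carrageenin for 34. Paw volume was measured by plethysmograph before dosing and at 4 h (zymosan) or 3 h (carrageenin). Swelling is relative to initial volume, as mean ± SEM. % inhibition is versus the control group's mean swelling.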

In test [4] the test system is Rattus norvegicus. Briefly: Antiinflammatory activity on Carrageenan rat's paw edema(CPE) after peroral administration of 100 mg/kg dose with control swelling of 90.0%. Background: In the carrageenan paw model, swelling and tenderness develop within hours.
The subject of test [5] is Rattus norvegicus. Kind of test: Antiinflammatory activity on Zymosan-induced rat's paw edema(ZPE) after peroral administration of 100 mg/kg dose with control swelling of 85.5%. Put shortly: (§3)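 Male Wistar rats weighing about 150 g were dosed orally with compound suspended in 5% arabic gum. 1 h later, 1% zymosan in 0.1 mL saline was injected subplantarly into the hind paw. Paw volume was measured by plethysmograph before dosing and 4 h after zymosan, with edema as the volume difference. Inhibition % was derived from mean swelling versus the control group.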

Test [6] concerns Rattus norvegicus. Kind of test: Inhibition of carrageenan-induced rat's paw edema (CPE) after peroral administration of 100 mg/kg dose. Put shortly: as §2
Test [7] concerns Rattus norvegicus. Kind of test: Compound was tested for the inhibition of rat reversed passive Arthus pleurisy after peroral administration of 100 mg/kg dose at 3.37*10e6 no of cells with 3.62*10e6 cells of control. The procedure, abridged:
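Male Wistar rats (about 250 g) under ether received 0.2 mL rabbit anti-egg-albumin antiserum intrapleurally. Thirty min later they got 15 mg EA/100 g body weight in 0.1 mL saline iv. Compounds were given orally beforehand. Rats were killed 4.5 h after induction and the thoracic cavity rinsed with 5 mL saline. Exudate volume and infiltrated cell count were read as mean ± SE. % inhibition is versus control.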

Test [8] deals with Rattus norvegicus. Briefly: Compound was tested for the inhibition of rat reversed passive Arthus pleurisy after peroral administration of 100 mg/kg dose at 0.61 mL of exudate volume with 0.54 mL of control (injected intrapleurally). The procedure, abridged: as §1
Test [9] deals with Rattus norvegicus. Briefly: Antiinflammatory activity on Carrageenan rat's paw edema(CPE) after peroral administration of 100 mg/kg dose with control swelling of 68.1%.
The test system of test [10] is Rattus norvegicus. Briefly: Antiinflammatory activity on Zymosan-induced rat's paw edema(ZPE) after peroral administration of 100 mg/kg dose with control swelling of 62.0%. Put shortly:
as §3

With `O=C(Nc1cccc(Cl)c1)c1c(O)c2cccnc2n(-c2ccccc2)c1=O`, the inhibition in vivo at 100 mg/kg came to 21.7% with Rattus norvegicus [1], 5.2% in the test with Rattus norvegicus [2], 7.6% with Rattus norvegicus [3] and 13.4% in the test with Rattus norvegicus [6]. Also, the Swelling with Rattus norvegicus [4] was determined as 77.9%; with Rattus norvegicus [5], 79%.
As to `O=C(NCc1ccccc1)c1c(O)c2cccnc2n(-c2ccccc2)c1=O`, the inhibition in vivo at 100 mg/kg in the test with Rattus norvegicus [7] was 9.6%; in the test with Rattus norvegicus [8] it was -14.3%; in the test with Rattus norvegicus [3] it was 1.6%; in the test on Rattus norvegicus [6], 11.3%. In addition, the values for the Swelling in the test with Rattus norvegicus [9] and in the test with Rattus norvegicus [10] were 60.4% and 60.3%, respectively.
